According to paper PMC5909815 (Nature chemical biology, 2017):

What was measured:
ALK = ALK (Homo sapiens, UniProt Q9UM73); assay: in vitro kinase assay; type: biochemical
In short: (§1)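 Biochemical kinase IC50s were determined by two contract providers. One used a 10-dose 3-fold serial dilution from 20 μM and the other a 9-dose 3-fold dilution from 20 μM, each in technical duplicate. Reported values are the mean of the combined datasets.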

EML4-ALK = EML4-ALK (Homo sapiens, UniProt Q9HC35+Q9UM73); assay: c-ceritinib pulldown; type: binding; conditions: immobilized compound, cell lysate
H1155 cells [1] = assay: cell viability, combination of inhibitors with paclitaxel; type: cell-based
H1155 cells [2] = assay: apoptosis by cleaved caspase 3/7 and PARP1; type: cell-based; conditions: for apoptosis, single drug: single drug treatment
[3] = tested on: multiple cell lines (H650, H1155, H23); assay: relative cell counts after treatment with selective inhibitors; type: cell-based; conditions: 72 h
In short: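 Cells were treated 72 h with test inhibitors at 1.5 μM (20 μM for FMK and SL0101), diluted from 10 mM DMSO stocks in complete RPMI. Viable cells were counted in triplicate by trypan blue exclusion on a hemocytometer. Data are biological triplicates each in technical triplicate, reported as median ± SD relative counts.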

[4] = tested on: ALK-negative NSCLC cell lines (most sensitive cells); assay: CellTiter-Glo cell viability, dose-response curves; type: cell-based
[5] = tested on: NSCLC cell lines (KRAS-mutant H650, H1155 and H23 cells); assay: phenotypic drug screen, cell viability; type: cell-based; conditions: 72 h, 2.5 μM; ALK-negative lines
In short: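 Phenotypic screen: 240 compounds were tested across 20 NSCLC cell lines, seeded 1000 cells/well in 384-well plates and treated 24 h later. Compounds were diluted from 10 mM DMSO stocks in complete RPMI to final 0.5 μM and 2.5 μM for 72 h in biological duplicate. Viability was read by CellTiter-Glo luminescence and profiles were grouped by unsupervised hierarchical clustering.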

NSCLC cells = assay: cell cycle analysis by flow cytometry; type: cell-based
In short: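 Cell cycle: after incubation, cells were harvested, fixed in 70% cold ethanol and held at −20°C. They were then washed in PBS and stained with 1 μg/mL DAPI in 0.1% Triton X-100/PBS. DNA content was measured by flow cytometry and cell-cycle phases were modelled from the histograms.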

FER = FER (Homo sapiens, UniProt P16591); assay: in vitro kinase assay; type: biochemical
Chain of FER (P16591 whole entry): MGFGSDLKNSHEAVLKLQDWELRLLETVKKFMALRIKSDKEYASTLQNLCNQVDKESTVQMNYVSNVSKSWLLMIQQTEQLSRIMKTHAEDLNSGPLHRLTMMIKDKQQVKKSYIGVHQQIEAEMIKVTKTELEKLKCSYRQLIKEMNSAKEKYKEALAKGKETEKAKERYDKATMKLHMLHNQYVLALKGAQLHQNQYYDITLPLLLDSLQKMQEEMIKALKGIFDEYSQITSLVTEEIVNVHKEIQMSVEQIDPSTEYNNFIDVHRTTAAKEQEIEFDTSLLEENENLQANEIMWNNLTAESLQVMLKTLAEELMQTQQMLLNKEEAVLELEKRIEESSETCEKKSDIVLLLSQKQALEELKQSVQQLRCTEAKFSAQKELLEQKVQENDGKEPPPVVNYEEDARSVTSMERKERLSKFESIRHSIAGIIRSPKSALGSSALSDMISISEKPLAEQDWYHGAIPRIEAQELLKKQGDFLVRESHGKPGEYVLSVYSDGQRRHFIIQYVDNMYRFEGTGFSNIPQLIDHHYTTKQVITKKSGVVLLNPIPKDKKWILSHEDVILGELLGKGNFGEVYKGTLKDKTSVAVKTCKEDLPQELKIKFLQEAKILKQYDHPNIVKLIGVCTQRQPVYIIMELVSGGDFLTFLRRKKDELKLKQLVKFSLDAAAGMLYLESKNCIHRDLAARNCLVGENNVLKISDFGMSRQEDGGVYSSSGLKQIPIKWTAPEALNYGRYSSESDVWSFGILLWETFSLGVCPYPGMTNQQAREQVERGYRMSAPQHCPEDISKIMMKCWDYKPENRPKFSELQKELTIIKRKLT

AMPKα1 = AMPKα1 (Homo sapiens, UniProt Q13131); assay: in vitro kinase assay; type: biochemical
Chain of AMPKα1 (Q13131 whole entry): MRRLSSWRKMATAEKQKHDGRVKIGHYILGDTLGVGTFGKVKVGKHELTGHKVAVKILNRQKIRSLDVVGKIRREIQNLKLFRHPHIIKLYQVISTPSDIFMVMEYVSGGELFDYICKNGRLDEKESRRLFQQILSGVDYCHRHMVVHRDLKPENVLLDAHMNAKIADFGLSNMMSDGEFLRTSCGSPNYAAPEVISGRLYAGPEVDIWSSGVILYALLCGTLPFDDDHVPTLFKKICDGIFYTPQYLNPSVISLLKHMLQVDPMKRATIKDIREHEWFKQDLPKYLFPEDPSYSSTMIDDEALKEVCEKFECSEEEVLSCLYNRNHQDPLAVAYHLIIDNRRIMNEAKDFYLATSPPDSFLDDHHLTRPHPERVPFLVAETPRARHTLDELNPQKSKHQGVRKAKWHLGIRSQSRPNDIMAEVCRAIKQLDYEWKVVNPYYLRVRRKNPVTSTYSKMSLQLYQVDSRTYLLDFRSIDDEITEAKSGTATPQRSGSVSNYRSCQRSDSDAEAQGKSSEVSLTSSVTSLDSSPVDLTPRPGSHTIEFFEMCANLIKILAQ
Chain of AMPKα1 (Q9Y478 whole entry partner): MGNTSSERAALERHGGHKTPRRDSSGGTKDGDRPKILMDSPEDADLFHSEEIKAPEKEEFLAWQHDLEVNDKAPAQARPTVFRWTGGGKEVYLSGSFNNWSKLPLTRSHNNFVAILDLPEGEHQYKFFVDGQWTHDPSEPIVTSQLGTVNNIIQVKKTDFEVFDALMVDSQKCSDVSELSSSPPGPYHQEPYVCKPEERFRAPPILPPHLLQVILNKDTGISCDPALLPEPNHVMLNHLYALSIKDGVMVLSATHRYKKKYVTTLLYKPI
Chain of AMPKα1 (P54619 whole entry partner): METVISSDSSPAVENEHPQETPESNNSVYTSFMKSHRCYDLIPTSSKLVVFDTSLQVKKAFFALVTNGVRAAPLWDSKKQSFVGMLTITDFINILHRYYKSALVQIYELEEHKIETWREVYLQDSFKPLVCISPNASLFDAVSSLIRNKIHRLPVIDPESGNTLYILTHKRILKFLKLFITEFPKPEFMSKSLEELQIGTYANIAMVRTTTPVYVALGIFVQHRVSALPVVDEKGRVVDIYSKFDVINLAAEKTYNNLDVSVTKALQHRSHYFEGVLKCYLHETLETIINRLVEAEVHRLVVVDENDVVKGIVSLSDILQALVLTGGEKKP
In short: as §1

ERK1/2 = assay: in vitro kinase assay; type: biochemical; conditions: at 1.5 μM
mTOR = mTOR (Homo sapiens, UniProt P42345); assay: in vitro kinase assay; type: biochemical; conditions: at 1.5 μM
FAK1 and RSK1/2 = assay: c-ceritinib pulldown competition with free ceritinib; type: binding; conditions: 20 μM unmodified ceritinib, H650 cell lysate
[6] = target: RSK1/2 C-terminal kinase domain (CTKD); assay: cross-competition pulldown with NTKD or CTKD inhibitors; type: binding; conditions: H650 lysate ± 20 μM BI-D1870 or FMK
[7] = tested on: RSK1/2 S380/S386 autophosphorylation in H23 cells; assay: Western blot, RSK1/2 autophosphorylation; type: cell-based; conditions: 3 h
In short: (§2)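 H23 cells were treated for 3 h with test compounds: FMK at 20 μM, OSI-906 and PF-573228 at 1.5 μM. Target phosphorylation and downstream signals were read by western blot with HRP-conjugated secondary antibodies; n = 3.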

[8] = tested on: AKT phosphorylation in H23 cells; assay: Western blot, AKT phosphorylation; type: cell-based; conditions: 3 h
In short: as §2

[9] = tested on: autophosphorylation of FAK1 in H23 cells; assay: Western blot, FAK1 autophosphorylation; type: cell-based; conditions: 3 h
In short: as §2

[10] = tested on: ERK phosphorylation in H23 cells; assay: Western blot, ERK phosphorylation; type: cell-based; conditions: 3 h
In short: as §2

[11] = tested on: phosphorylation of RPS6 at S235/236; assay: Immunoblot, RPS6 phosphorylation; type: cell-based
[12] = tested on: phosphorylation of YB1 at S102; assay: Immunoblot, YB1 phosphorylation; type: cell-based; conditions: 3 h treatment
In short: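 YB1 phosphorylation was read by immunoblot after 3 h treatment: FMK 20 μM, OSI-906 1.5 μM, PF-573228 1.5 μM. Lysis was in NP40/Tris pH 7.5/glycerol/MgCl₂/NaCl buffer with phosphatase and protease inhibitors. Detection used HRP-conjugated anti-rabbit or anti-mouse secondaries.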

H650 and H1155 cells = assay: cell viability, combination with paclitaxel; type: cell-based; conditions: 72 h
In short: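 Cells were plated at 1000 cells/well in 384-well format and dosed 24 h later with test compound alone or with the partner agent, each diluted in culture medium. After 72 h, viability was read by CellTiter-Glo luminescence (n = 3). Dose-response curves were fitted, and combination effects were scored by the Bliss model or by the Chou-Talalay combination index.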

H460 cells [13] = assay: cell viability, combination with paclitaxel; type: cell-based
H460 cells [14] = assay: clonogenic assay, combination with paclitaxel; type: cell-based; conditions: 7 days
[15] = tested on: NRAS-mutant H1299 LCLC cells; assay: cell viability, combination with paclitaxel; type: cell-based
[16] = tested on: PDX tumor models with high pFAK1 staining (PDX1, PDX2, PDX3); assay: ex vivo soft-agar 3D clonogenic assay, combination with paclitaxel; type: cell-based; conditions: particularly at low drug concentrations
[17] = patient plasma; cited from earlier work

Chain of ALK (Q9UM73 19-1620): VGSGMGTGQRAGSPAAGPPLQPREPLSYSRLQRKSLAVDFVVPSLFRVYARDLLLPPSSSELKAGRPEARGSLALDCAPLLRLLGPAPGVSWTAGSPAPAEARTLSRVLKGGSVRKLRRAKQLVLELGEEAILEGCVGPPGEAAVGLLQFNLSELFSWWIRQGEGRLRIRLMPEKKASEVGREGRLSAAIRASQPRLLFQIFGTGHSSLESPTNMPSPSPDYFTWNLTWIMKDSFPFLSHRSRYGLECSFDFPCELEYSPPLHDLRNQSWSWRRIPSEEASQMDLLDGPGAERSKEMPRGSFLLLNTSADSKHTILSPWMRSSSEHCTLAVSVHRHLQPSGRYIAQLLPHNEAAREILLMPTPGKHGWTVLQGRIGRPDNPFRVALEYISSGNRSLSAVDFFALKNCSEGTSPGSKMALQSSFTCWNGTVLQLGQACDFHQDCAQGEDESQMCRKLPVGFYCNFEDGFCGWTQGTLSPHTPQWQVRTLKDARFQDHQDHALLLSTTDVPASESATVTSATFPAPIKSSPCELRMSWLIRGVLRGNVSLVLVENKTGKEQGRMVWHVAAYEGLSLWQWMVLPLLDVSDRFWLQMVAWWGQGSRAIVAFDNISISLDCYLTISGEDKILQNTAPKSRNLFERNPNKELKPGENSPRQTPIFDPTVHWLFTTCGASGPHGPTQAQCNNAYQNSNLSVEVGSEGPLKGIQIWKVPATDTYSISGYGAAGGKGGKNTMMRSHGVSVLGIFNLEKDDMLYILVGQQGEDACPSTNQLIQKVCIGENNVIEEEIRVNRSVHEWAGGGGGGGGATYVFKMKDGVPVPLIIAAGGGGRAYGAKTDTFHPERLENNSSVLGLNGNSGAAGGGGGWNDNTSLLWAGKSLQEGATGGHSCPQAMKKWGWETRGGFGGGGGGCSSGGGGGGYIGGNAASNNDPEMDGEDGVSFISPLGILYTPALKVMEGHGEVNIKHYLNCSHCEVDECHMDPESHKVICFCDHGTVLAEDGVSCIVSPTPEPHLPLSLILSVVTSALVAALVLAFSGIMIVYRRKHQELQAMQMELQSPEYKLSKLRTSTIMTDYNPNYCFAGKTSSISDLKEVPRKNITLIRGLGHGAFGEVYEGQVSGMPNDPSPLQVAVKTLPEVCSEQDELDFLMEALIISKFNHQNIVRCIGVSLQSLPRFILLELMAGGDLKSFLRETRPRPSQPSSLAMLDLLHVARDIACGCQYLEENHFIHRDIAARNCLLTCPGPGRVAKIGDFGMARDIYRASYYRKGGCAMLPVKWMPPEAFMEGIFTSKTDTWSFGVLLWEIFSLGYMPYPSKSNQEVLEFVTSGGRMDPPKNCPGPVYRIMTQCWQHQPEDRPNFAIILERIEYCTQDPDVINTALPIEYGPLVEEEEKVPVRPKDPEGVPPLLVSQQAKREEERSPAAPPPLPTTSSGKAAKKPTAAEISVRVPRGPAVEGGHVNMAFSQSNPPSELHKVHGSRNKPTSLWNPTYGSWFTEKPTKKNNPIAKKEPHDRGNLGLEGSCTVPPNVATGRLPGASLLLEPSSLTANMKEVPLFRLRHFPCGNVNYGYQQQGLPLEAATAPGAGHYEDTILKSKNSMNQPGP

## Cc1cc(Nc2ncc(Cl)c(Nc3ccccc3S(=O)(=O)C(C)C)n2)c(OC(C)C)cc1C1CCN(CCCN)CC1 [c-ceritinib]
ALK
  ALK inhibition: Activity was confirmed
EML4-ALK
  binding of EML4-ALK: ability to bind

## c1cc(-c2cnn3cc(-c4ccc(OCCN5CCCCC5)cc4)cnc23)ccn1 [compound C]
H1155 cells [1]
  synergy with paclitaxel: did not synergize

## CC(=O)O[C@H]1C(=O)[C@@]2(C)[C@H]([C@H](OC(=O)c3ccccc3)[C@]3(O)C[C@H](OC(=O)[C@H](O)[C@@H](NC(=O)c4ccccc4)c4ccccc4)C(C)=C1C3(C)C)[C@]1(OC(C)=O)CO[C@@H]1C[C@@H]2O [paclitaxel]
H1155 cells [2]
  apoptosis, single drug: no effect

## CS(=O)(=O)c1cccc(CNc2nc(Nc3ccc4c(c3)CCC(=O)N4)ncc2C(F)(F)F)c1 [PF-573228]
[3]; 1.5 μM
  effect on viability, single agent: little effect

## CN(C)C(=O)c1cc2cnc(Nc3ccc(N4CCNCC4)cn3)nc2n1C1CCCC1 [ribociclib]
H1155 cells [1]
  synergy with paclitaxel: did not exhibit synergy

## Cc1ccc(-c2c(C(=O)CF)n(CCCO)c3ncnc(N)c23)cc1 [FMK]
[3]; 20 μM
  effect on viability, single agent: little effect

## C[C@]1(O)C[C@@H](c2nc(-c3ccc4ccc(-c5ccccc5)nc4c3)c3c(N)nccn32)C1 [OSI-906]
[3]; 1.5 μM
  effect on viability, single agent: little effect

## CNC(=O)c1ccccc1Nc1nc(Nc2ccc3c(c2OC)CCC[C@H](N2CCN(CCO)CC2)C3)ncc1Cl [CEP-37440]
H1155 cells [1]
  synergy with paclitaxel: strongly synergized

## CC(=O)O[C@@H]1[C@@H](OC(C)=O)[C@@H](O)[C@H](Oc2c(-c3ccc(O)cc3)oc3cc(O)cc(O)c3c2=O)O[C@H]1C [SL0101]
[3]; 20 μM
  effect on viability, single agent: little effect

## Cc1cc(Nc2ncc(Cl)c(Nc3ccccc3S(=O)(=O)C(C)C)n2)c(OC(C)C)cc1C1CCNCC1 [ceritinib, 5-Chloro-N2-(2-isopropoxy-5-methyl-4-(piperidin-4-yl)phenyl)-N4-(2-(isopropylsulfonyl)phenyl)pyrimidine-2,4-diamine]
[4]; 72 h, read-out: IC50, inhibition of viability
  IC50: 1000 to 2000 nM
[4]; read-out: Emax, viability
  viability at 4 µM: 0%
[5]
  activity in viability screen: specific ALK-independent activity
NSCLC cells
  cell cycle effect: G1 cell cycle arrest
FER
  IC50: 5 nM
AMPKα1
  IC50: 2500 nM
ERK1/2
  inhibition: not significantly inhibited
mTOR
  inhibition: not significantly inhibited
FAK1 and RSK1/2
  competition from the affinity matrix: competed away
[6]
  kinase domain bound: binds to the CTKD
[7]
  effect on RSK1/2 S380/S386 autophosphorylation: inhibited
[8]
  effect on AKT phosphorylation: reduced
[9]
  effect on autophosphorylation of FAK1: reduced
[10]
  effect on ERK phosphorylation: only minor effects
[11]
  effect on RPS6 S235/236 phosphorylation: inhibited
[12]
  effect on YB1 S102 phosphorylation: inhibited
H650 and H1155 cells
  synergy, Bliss model of independence: substantial synergy
H1155 cells [2]; ceritinib combined with paclitaxel
  apoptosis, combination: significant increase in apoptosis
H1155 cells [2]
  apoptosis, single drug: no effect
H1155 cells [1]
  synergy with paclitaxel: pronounced synergy
H460 cells [13]
  synergy, CI values: highly synergistic
H460 cells [14]
  combination effect, clonogenic assay: pronounced combination effects
[15]
  response to combination: strong response
[16]
  synergy (Bliss), 3D ex vivo culture: pronounced synergy
[17]
  clinical plasma concentrations: 1.4 to 2.3 µM
